Data: ChEMBL document CHEMBL4842338, “System-oriented optimization of multi-target 2,6-diaminopurine derivatives: Easily accessible broad-spectrum antivirals active against flaviviruses, influenza virus and SARS-CoV-2” (Eur J Med Chem, 2021)
The source made the active and inactive calls. The calls are words filed in the database; no cut-off is given here.

How the values were obtained:
[1] = Selectivity index, ratio of CC50 for human A549 cells to IC50 for Influenza A Puerto Rico/8/34/H1N1 infected in human A549 cells; format: toxicity, cell-based; conditions: read-out: Selectivity Index
Outline: (§1)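 MDCK or A549 cells (2.5 × 10⁵/well) infected with A/Puerto Rico/8/34 H1N1 for 1 h at 37 °C, then washed. Compound (0.5–20 μM) added in 2% FBS medium for 24 h, with DMSO final ≤0.2%. Virus in supernatants read by hemagglutination. CC₅₀ by MTT (2 × 10⁴ cells/well, same concentrations, 24 h, absorbance 570 nm). SI = CC₅₀/IC₅₀.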

Influenza A virus [2] = assay: Antiviral activity against Influenza A Puerto Rico/8/34/H1N1 infected in human A549 cells assessed as inhibition of viral replication after 24 hrs by hemagglutination assay; format: functional, organism-based; conditions: A/Puerto Rico/8/1934(H1N1), A549, 24 h
A549 = assay: Cytotoxicity against human A549 cells assessed as reduction in cell viability measured after 24 hrs by MTT assay; format: cell-based; conditions: a549, 24 h
Huh-7 = assay: Cytotoxicity against human Huh-7 cells assessed as reduction in cell viability by Celltiter-Glo luminescent cell viability assay; format: cell-based; conditions: huh-7
Outline: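 Compound-exposed cells assessed by CellTiter-Glo luminescence versus DMSO control; CC50 from dose-response.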

dengue virus type 2 = assay: Antiviral activity against Dengue virus serotype 2 New Guinea C infected in pre-seeded Huh-7 cells assessed as inhibition of viral replication incubated for 72 hrs by immunodetection based secondary yield reduction assay; format: functional, organism-based; conditions: Dengue virus, New Guinea C, Huh-7, 72 h; read-out: IC50
[3] = Selectivity index, ratio of CC50 for human Huh-7 cells to IC50 for Dengue virus serotype 2 New Guinea C infected in pre-seeded Huh-7 cells assessed as inhibition of viral replication incubated for 72 hrs by immunodetection based secondary yield reduction assay; format: toxicity, cell-based; conditions: read-out: Selectivity Index
Zika virus = assay: Antiviral activity against Zika virus H/PF/2013 infected in pre-seeded Huh-7 cells assessed as inhibition of viral replication incubated for 72 hrs by immunodetection based secondary yield reduction assay; format: functional, organism-based; conditions: H/PF/2013, Huh-7, 72 h
[4] = Selectivity index, ratio of CC50 for human Huh-7 cells to IC50 for Zika virus H/PF/2013 infected in pre-seeded Huh-7 cells assessed as inhibition of viral replication incubated for 72 hrs by immunodetection based secondary yield reduction assay; format: toxicity, cell-based; conditions: read-out: Selectivity Index
West Nile virus = assay: Antiviral activity against West Nile virus lineage 1 (Italy/2009) infected in pre-seeded Huh-7 cells assessed as inhibition of viral replication incubated for 48 hrs by immunodetection based direct yield reduction assay; format: functional, organism-based; conditions: West Nile virus, lineage 1 (Italy/2009), Huh-7, 48 h; read-out: IC50
[5] = Selectivity index, ratio of CC50 for human Huh-7 cells to IC50 for West Nile virus lineage 1 (Italy/2009) infected in pre-seeded Huh-7 cells assessed as inhibition of viral replication incubated for 48 hrs by immunodetection based direct yield reduction assay; format: toxicity, cell-based; conditions: read-out: Selectivity Index
Outline: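 Direct yield reduction in Huh7 cells (7000/well), infected with 50 TCID₅₀ of DENV or ZIKV, or 25 TCID₅₀ of WNV. Adsorption 1 h at 37 °C, then virus removed and serial compound dilutions added. Incubated 72 h (DENV, ZIKV) or 48 h (WNV). Viral antigen immunodetected on the monolayer. IC₅₀ by non-linear regression, mean of three experiments. SI = CC₅₀ (Huh7, CellTiter-Glo luminescence)/IC₅₀.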

[6] = Antioxidant activity assessed as inhibition of ABTS radical scavenging activity at 10 uM to 1 mM measured after 10 mins; format: functional
Outline: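 ABTS radical solution diluted in ethanol (1:100) to A734 0.70; 3.0 mL mixed with 30 μL sample in DMSO at 10 μM–1 mM; A734 read after exactly 10 min; ascorbic acid reference; % scavenging = (A0−As)/A0×100.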

MDCK = assay: Cytotoxicity against MDCK cells assessed as reduction in cell viability measured after 24 hrs by MTT assay; format: cell-based, Canis lupus familiaris; conditions: dog, mdck, 24 h
Influenza A virus [7] = assay: Antiviral activity against Influenza A Puerto Rico/8/34/H1N1 infected in MDCK cells assessed as inhibition of viral replication measured in supernatants of infected cells after 24 hrs by hemagglutination assay; format: functional, organism-based; conditions: A/Puerto Rico/8/1934(H1N1)
[8] = Selectivity index, ratio of CC50 for MDCK cells to IC50 for Influenza A Puerto Rico/8/34/H1N1 infected in MDCK cells; format: toxicity, cell-based; conditions: dog, read-out: Selectivity Index; outline: as §1
[9] = Inhibition of Dengue virus 2 […] RNA dependent RNA polymerase incubated for 10 mins by picogreen staining based fluorescent analysis (Rvb= 0.27+/-0.03 uM); design: species or system dengue virus type 2
[10] = Inhibition of full length Dengue virus 2 NS5 RNA dependent RNA polymerase incubated for 10 mins by picogreen staining based fluorescent analysis (Rvb= 0.32+/-0.05 uM); design: species or system dengue virus type 2
[11] = Inhibition of full length ZIKA virus NS5 RNA dependent RNA polymerase incubated for 10 mins by picogreen staining based fluorescent analysis (Rvb= 1+/-0.2 uM)
[12] = Inhibition of DENV NS5-MTase domain using GpppA2'OMe-RNA74 as a substrate incubated for 30 mins by filter binding assay; design: species or system dengue virus type 2
Outline: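 MTase (1 μM) incubated with increasing inhibitor in 40 mM Tris-HCl pH 7.5, 5 mM DTT, 10 μM AdoMet ([3H]-labelled), 0.5 μM GpppA2′OMe-RNA74 substrate, 30 °C for 30 min; stopped in ice-cold 100 μM AdoHcy; DEAE filter binding, scintillation counting.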

[13] = Inhibition of full length ZIKV NS5-MTase domain using 7MeGpppAC4 as a substrate incubated for 30 mins by filter binding assay; design: species or system Zika virus
[14] = biological target: Src (Proto-oncogene tyrosine-protein kinase Src) (Homo sapiens, UniProt P12931); assay: Inhibition of human recombinant N terminal His6 tagged full length Src assessed as residual activity at 5 uM using KVEKIGEGTYGVVYK as a substrate in the presence of NP-40 incubated for 10 mins by scintillation counting analysis relative to control; conditions: probe KVEKIGEGTYGVVYK, read-out: Activity
Outline: (§2)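 Compounds at fixed 5 μM; 10–50 ng kinase, substrate and NP-40/BSA per supplementary table, 10 μL at 30 °C for 10 min in low-binding tubes. Reactions spotted on filter, dried, scintillation counted. Mean ± SD of two independent experiments.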

[15] = biological target: Abl (Tyrosine-protein kinase ABL1) (Homo sapiens, UniProt P00519); assay: Inhibition of human recombinant N terminal His6 tagged Abl (27 to end residue) assessed as residual activity at 5 uM using KKGEAIYAADFA-NH2 as a substrate in the presence of NP-40 incubated for 10 mins by scintillation counting analysis relative to control; conditions: probe KKGEAIYAADFA-NH2, read-out: Activity; outline: as §2
[16] = biological target: Fyn (Tyrosine-protein kinase Fyn) (Homo sapiens, UniProt P06241); assay: Inhibition of human recombinant N terminal His6 tagged full length Fyn assessed as residual activity at 5 uM using […] as a substrate in the presence of NP-40 incubated for 10 mins by scintillation counting analysis relative to control; conditions: probe […], read-out: Activity; outline: as §2
[17] = biological target: PIK3CA (Phosphatidylinositol 4,5-bisphosphate 3-kinase catalytic subunit alpha isoform) (Homo sapiens, UniProt P42336); assay: Inhibition of human full length PIK3CA assessed as residual activity at 5 uM using PI:PS (1:3) as a substrate incubated for 10 mins by scintillation counting analysis relative to control; conditions: full length PIK3CA enzyme, probe PI:PS (1:3), read-out: Activity
Outline: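 Radiometric kinase reaction with 10–50 ng enzyme and compound fixed at 5 μM, 10 μL at 30 °C for 10 min. Reactions spotted on filter and counted by scintillation. Residual activity is the mean ± SD of two independent experiments.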

CDK9/cyclin T1 = CDK9/cyclin T1 (Homo sapiens, UniProt P50750); assay: Inhibition of human full length CDK9/ His-tagged cT1 assessed as residual activity at 5 uM using CDKtide as a substrate in the presence of BSA incubated for 10 mins by scintillation counting analysis relative to control; format: protein-complex assay; conditions: full length CDK9/His-tagged cyclin T1 complex, probe CDKtide, read-out: Activity; outline: as §2
Chain of CDK9/cyclin T1 (O60563 whole entry): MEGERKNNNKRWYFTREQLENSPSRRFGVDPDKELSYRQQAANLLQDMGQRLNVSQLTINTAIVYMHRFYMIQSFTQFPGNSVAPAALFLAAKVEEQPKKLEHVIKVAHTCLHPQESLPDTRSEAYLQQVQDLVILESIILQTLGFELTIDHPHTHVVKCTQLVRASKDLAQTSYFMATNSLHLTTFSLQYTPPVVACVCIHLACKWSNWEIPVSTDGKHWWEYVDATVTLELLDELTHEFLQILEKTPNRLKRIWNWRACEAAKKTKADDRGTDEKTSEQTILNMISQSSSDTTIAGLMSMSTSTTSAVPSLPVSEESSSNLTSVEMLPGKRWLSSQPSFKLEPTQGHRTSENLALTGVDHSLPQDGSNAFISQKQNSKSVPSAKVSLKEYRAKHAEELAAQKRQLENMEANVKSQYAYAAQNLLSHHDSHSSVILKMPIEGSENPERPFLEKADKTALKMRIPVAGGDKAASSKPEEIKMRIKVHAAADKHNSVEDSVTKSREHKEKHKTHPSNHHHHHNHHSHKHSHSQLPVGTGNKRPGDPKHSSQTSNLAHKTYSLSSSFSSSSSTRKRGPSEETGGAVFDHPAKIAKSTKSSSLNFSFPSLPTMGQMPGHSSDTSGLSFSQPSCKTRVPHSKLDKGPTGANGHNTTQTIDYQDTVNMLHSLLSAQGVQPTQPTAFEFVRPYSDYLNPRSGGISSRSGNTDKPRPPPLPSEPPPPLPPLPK
Chain of CDK9/cyclin T1 (P50750 whole entry): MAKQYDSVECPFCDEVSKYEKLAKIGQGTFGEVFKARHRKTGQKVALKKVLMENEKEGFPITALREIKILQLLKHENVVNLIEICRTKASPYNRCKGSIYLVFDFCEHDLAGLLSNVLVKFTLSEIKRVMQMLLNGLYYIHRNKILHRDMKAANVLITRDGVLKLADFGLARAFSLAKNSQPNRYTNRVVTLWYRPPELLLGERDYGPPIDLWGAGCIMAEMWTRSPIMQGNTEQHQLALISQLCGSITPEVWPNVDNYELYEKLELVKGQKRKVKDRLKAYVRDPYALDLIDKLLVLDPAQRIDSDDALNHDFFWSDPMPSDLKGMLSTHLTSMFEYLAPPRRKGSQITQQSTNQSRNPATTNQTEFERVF

Chain of Fyn (Tyrosine-protein kinase Fyn) (P06241 whole entry, canonical isoform): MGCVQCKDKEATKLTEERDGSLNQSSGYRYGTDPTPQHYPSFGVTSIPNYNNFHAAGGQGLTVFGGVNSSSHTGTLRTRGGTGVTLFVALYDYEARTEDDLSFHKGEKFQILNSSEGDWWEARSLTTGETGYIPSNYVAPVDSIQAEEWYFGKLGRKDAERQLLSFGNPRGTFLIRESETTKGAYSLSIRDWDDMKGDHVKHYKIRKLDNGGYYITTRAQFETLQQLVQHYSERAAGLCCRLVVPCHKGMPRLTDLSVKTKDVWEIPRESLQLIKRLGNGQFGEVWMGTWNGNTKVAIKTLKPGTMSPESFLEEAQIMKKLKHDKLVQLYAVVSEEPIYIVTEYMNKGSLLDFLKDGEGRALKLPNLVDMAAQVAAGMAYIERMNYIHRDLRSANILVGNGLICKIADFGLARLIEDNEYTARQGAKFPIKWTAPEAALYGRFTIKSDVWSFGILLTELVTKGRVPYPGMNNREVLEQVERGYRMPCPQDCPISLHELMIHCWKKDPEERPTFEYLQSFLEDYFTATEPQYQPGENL
Chain of Abl (Tyrosine-protein kinase ABL1) (P00519 whole entry): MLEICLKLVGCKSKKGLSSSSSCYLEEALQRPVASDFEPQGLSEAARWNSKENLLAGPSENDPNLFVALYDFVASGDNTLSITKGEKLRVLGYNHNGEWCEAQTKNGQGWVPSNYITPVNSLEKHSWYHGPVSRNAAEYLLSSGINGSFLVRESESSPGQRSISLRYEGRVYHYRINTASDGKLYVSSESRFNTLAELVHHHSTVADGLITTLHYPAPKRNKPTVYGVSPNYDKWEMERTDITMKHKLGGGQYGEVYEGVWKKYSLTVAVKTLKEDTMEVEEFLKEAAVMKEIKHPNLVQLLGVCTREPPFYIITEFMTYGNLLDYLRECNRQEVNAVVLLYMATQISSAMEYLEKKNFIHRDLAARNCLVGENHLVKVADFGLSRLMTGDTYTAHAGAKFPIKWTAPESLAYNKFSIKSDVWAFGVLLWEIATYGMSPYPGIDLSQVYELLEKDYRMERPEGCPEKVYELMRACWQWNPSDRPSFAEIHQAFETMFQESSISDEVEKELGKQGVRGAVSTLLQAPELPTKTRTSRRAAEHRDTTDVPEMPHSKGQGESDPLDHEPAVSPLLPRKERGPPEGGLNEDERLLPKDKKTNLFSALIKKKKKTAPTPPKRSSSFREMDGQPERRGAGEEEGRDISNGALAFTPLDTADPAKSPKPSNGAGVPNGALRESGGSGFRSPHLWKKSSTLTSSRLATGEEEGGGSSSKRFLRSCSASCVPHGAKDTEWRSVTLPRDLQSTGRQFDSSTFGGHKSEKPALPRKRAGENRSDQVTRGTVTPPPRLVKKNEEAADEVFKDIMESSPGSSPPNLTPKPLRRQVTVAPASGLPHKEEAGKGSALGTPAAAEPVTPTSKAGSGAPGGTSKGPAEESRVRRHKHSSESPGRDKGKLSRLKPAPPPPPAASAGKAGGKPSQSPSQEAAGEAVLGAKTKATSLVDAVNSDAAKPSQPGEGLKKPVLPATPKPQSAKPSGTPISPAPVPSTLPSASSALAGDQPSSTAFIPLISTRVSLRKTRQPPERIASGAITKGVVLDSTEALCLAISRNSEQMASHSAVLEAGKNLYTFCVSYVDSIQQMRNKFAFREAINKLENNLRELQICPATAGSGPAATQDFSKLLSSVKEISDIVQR
Chain of Src (Proto-oncogene tyrosine-protein kinase Src) (P12931 2-536 limits assumed): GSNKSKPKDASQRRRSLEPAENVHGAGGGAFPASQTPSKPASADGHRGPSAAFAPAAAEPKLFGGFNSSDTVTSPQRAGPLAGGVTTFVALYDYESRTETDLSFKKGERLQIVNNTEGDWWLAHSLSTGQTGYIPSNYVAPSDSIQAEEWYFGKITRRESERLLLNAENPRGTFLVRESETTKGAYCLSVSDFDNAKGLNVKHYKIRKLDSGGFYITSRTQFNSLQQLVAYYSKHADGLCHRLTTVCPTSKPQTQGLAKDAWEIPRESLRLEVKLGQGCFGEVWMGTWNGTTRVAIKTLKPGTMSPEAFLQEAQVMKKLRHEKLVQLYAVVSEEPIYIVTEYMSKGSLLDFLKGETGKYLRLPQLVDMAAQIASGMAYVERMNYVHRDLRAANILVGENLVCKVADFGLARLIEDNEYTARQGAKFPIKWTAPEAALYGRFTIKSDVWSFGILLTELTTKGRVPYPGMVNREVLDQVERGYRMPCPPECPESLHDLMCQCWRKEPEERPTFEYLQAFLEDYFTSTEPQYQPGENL
Chain of PIK3CA (Phosphatidylinositol 4,5-bisphosphate 3-kinase catalytic subunit alpha isoform) (P42336 whole entry, canonical isoform): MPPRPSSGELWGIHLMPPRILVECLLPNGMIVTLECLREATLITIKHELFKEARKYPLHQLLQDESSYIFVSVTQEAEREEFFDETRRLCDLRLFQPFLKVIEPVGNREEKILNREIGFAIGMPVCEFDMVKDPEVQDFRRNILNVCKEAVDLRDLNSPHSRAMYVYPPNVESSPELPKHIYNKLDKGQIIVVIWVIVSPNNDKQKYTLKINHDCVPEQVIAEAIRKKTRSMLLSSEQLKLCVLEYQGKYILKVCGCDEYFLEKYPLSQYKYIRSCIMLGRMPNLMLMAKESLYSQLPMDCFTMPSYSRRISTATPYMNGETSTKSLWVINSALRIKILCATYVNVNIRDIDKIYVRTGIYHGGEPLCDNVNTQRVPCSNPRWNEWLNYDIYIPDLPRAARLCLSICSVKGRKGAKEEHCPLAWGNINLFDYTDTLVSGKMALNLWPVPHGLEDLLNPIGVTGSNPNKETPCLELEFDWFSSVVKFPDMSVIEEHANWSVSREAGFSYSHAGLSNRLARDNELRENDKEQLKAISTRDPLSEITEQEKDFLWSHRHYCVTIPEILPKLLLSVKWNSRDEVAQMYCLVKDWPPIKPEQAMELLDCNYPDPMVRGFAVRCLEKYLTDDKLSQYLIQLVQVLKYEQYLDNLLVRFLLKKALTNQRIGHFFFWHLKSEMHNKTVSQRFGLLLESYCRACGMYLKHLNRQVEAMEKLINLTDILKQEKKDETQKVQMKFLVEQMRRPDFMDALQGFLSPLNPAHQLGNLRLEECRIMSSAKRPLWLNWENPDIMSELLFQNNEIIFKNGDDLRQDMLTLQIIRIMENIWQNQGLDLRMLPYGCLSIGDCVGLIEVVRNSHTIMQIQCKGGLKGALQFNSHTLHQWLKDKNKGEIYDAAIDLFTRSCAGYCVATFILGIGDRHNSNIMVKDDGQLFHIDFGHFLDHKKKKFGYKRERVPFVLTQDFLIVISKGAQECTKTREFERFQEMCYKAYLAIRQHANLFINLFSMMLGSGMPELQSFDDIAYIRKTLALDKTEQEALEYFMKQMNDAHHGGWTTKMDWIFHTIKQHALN

SMILES: Fc1cccc(NNc2nc(NCCOc3ccccc3)nc3[nH]cnc23)c1
- selectivity ratio [1]: 3.5
- IC50 (Influenza A virus [2]): 14.9 µM
- CC50 (A549): 52.4 µM
- CC50 (Huh-7): 20 µM
- IC50 (dengue virus type 2): 3.4 µM
- selectivity ratio at 72 h [3]: 6
- IC50 (Zika virus): 2.4 µM
- selectivity ratio at 72 h [4]: 8
- IC50 (West Nile virus): 1.1 µM
- selectivity ratio at 48 h [5]: 18
- Activity [6]: Active
- CC50 (MDCK): 136 µM
- IC50 (Influenza A virus [7]): 6.3 µM
- selectivity ratio [8]: > 5.3
- IC50 [9]: > 100 µM
- IC50 [10]: 153 µM
- IC50 [11]: 105 µM
- IC50 [12]: Not Active
- IC50 [13]: Not Active
- activity at 10 min, 5 µM [14]: 84%
- activity at 10 min, 5 µM [15]: 67%
- activity at 10 min, 5 µM [16]: > 98%
- activity at 10 min, 5 µM [17]: 77%
- activity at 10 min, 5 µM (CDK9/cyclin T1): 88%
